Measured values as given in ChEMBL document CHEMBL5649168, “Discovery of a selective catalytic p300/CBP inhibitor that targets lineage-specific tumours” (Nature, 2017).
Calls of active or inactive are those of the source. No cut-off for these calls is given here.

Columns and labels:
SU-DHL-8 = assay: Antiproliferative activity against human SU-DHL-8 cells assessed as inhibition of cell viability incubated for 3 to 5 days by Celltiter-Glo luminescent assay; format: functional, cell-based
[1] = target: Serine/threonine-protein kinase D3 (Homo sapiens, UniProt O94806); assay: Inhibition of PRKCN (unknown origin)
Sequence of Serine/threonine-protein kinase D3 (O94806 whole entry): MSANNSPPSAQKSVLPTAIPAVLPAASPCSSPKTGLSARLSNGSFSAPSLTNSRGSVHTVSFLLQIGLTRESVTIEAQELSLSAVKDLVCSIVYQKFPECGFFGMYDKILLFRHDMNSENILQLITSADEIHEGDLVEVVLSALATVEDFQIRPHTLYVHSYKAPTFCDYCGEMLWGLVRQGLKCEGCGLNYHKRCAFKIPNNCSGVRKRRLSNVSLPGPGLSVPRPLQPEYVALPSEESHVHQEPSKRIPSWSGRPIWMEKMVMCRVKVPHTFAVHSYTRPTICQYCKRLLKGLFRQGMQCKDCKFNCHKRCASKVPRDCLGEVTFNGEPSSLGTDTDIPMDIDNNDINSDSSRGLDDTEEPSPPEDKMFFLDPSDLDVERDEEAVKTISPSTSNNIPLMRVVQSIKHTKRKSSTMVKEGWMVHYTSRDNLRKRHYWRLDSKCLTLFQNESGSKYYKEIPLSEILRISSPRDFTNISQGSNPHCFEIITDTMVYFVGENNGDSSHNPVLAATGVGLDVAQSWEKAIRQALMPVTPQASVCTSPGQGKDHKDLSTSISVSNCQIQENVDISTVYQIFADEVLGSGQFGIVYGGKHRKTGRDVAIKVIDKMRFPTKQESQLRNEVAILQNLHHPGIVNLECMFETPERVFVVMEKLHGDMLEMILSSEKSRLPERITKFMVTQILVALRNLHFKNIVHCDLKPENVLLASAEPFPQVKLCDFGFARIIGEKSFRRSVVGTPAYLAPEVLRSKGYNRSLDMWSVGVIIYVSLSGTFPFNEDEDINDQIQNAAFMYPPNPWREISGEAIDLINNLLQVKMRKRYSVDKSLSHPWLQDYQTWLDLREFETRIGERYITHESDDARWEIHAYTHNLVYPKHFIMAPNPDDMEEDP

[2] = target: NT-3 growth factor receptor (Homo sapiens, UniProt Q16288); assay: Inhibition of TrkC (unknown origin)
Sequence of NT-3 growth factor receptor (Q16288 whole entry): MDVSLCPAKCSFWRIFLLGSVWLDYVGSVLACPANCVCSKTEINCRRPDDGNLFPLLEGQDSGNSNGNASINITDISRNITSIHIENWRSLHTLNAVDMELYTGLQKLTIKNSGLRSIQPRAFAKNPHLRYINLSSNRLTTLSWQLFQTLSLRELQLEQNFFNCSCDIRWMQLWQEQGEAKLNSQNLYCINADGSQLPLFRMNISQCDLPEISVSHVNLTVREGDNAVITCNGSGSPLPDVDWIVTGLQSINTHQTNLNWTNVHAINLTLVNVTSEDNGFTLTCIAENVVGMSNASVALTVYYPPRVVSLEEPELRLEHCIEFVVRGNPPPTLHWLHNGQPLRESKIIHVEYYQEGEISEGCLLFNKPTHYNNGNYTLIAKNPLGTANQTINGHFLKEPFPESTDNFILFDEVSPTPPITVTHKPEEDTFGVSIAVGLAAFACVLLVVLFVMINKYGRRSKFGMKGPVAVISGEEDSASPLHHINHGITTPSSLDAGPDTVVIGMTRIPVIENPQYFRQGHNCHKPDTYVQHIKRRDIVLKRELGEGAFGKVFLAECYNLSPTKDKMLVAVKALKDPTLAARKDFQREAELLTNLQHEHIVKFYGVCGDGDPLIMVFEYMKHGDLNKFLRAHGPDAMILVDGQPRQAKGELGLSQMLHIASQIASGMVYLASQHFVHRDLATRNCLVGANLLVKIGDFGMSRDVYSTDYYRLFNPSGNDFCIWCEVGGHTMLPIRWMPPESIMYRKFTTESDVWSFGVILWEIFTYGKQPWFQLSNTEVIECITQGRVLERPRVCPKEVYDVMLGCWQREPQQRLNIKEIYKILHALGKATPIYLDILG

MDA-MB-453 = assay: Antiproliferative activity against human MDA-MB-453 cells assessed as inhibition of cell viability incubated for 3 to 5 days by Celltiter-Glo luminescent assay; format: functional, cell-based
[3] = Tmax in CB17 SCID mouse xenografted with LuCaP-77 CR cell at 200 mg/kg, ip administered for 7 days; format: ADME, organism-based; settings: in vivo, time 7 day
NCI-H209 = assay: Antiproliferative activity against human NCI-H209 cells assessed as inhibition of cell viability incubated for 3 to 5 days by Celltiter-Glo luminescent assay; format: functional, cell-based
MDA-MB-436 = assay: Antiproliferative activity against human MDA-MB-436 cells assessed as inhibition of cell viability incubated for 3 to 5 days by Celltiter-Glo luminescent assay; format: functional, cell-based
[4] = target: Mitogen-activated protein kinase 14 (Homo sapiens, UniProt Q16539); assay: Inhibition of p38alpha (unknown origin)
[5] = target: Calcium/calmodulin-dependent protein kinase type II subunit alpha (Homo sapiens, UniProt Q9UQM7); assay: Inhibition of CAMK2A (unknown origin)
GA-10 = assay: Antiproliferative activity against human GA-10 cells assessed as inhibition of cell viability incubated for 3 to 5 days by Celltiter-Glo luminescent assay; format: functional, cell-based
[6] = target: Calcium/calmodulin-dependent protein kinase type 1D (Homo sapiens, UniProt Q8IU85); assay: Inhibition of CAMK1D (unknown origin)
NU-DHL-1 = assay: Antiproliferative activity against human NU-DHL-1 cells assessed as inhibition of cell viability incubated for 3 to 5 days by Celltiter-Glo luminescent assay; format: functional, cell-based
WSU-NHL = assay: Antiproliferative activity against human WSU-NHL cells assessed as inhibition of cell viability incubated for 3 to 5 days by Celltiter-Glo luminescent assay; format: functional, cell-based
Malme-3M = assay: Antiproliferative activity against human Malme-3M cells assessed as inhibition of cell viability incubated for 3 to 5 days by Celltiter-Glo luminescent assay; format: functional, cell-based
[7] = Cmax in CB17 SCID mouse xenografted with LuCaP-77 CR cell at 100 mg/kg, ip administered for 7 days; format: ADME, organism-based; settings: in vivo, time 7 day
[8] = target: CREB-binding protein/Histone acetyltransferase p300 (Homo sapiens, UniProt Q09472+Q92793); assay: Inhibition of p300/CBP in human 22Rv1 cells assessed as reduction in H3K18Ac level incubated for 1 hr by Hoechst 33342 staining based high content microscopy analysis; format: cell-based
Summary of the method: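 Cells received an 8-point half-log dilution series from 10 µM. They were then fixed in 10% formaldehyde (10 min, RT), permeabilised with 0.1% Triton X-100 and blocked with 1% BSA for 1 h. Primary antibodies were applied overnight at 4 °C, followed by Alexa488 anti-rabbit, Alexa555 anti-mouse and Hoechst 33342 for 1 h. Fifteen fields per well were imaged and average mean intensity taken. EC50 came from a sigmoidal fit.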

[9] = target: Serine/threonine-protein kinase PAK 4 (Homo sapiens, UniProt O96013); assay: Inhibition of PAK4KD (unknown origin)
Sequence of Serine/threonine-protein kinase PAK 4 (O96013 whole entry): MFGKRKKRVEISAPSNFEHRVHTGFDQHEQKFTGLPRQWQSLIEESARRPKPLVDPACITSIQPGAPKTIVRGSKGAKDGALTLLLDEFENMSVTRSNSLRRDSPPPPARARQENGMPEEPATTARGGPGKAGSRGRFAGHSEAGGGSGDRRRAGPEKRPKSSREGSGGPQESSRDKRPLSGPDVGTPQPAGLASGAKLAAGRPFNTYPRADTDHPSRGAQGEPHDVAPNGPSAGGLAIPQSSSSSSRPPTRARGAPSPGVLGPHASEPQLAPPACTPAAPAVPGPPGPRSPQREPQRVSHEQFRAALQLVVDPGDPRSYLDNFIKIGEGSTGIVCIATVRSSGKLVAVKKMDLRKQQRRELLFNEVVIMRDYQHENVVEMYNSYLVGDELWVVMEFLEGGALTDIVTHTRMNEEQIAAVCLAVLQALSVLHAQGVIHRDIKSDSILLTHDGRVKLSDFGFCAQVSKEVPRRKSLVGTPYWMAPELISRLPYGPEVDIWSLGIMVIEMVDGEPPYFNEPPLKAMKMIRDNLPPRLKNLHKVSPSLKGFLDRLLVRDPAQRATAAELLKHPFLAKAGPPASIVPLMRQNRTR

SU-DHL-2 = assay: Antiproliferative activity against human SUDHL2 cells assessed as inhibition of cell viability incubated for 3 to 5 days by Celltiter-Glo luminescent assay; format: functional, cell-based
[10] = target: Tyrosine-protein kinase receptor TYRO3 (Homo sapiens, UniProt Q06418); assay: Inhibition of TYRO3 (unknown origin)
NCI-H510A = assay: Antiproliferative activity against human NCI-H510A cells assessed as inhibition of cell viability incubated for 3 to 5 days by Celltiter-Glo luminescent assay; format: functional, cell-based
[11] = target: Bromodomain-containing protein 3 (Homo sapiens, UniProt Q15059); assay: Inhibition of BRD3 (unknown origin)
[12] = Cmax in CB17 SCID mouse xenografted with LuCaP-77 CR cell at 200 mg/kg, ip administered for 7 days; format: ADME, organism-based; settings: in vivo, time 7 day
[13] = target: Serine/threonine-protein kinase pim-1 (Homo sapiens, UniProt P11309); assay: Inhibition of Pim1 (unknown origin)
Sequence of Serine/threonine-protein kinase pim-1 (P11309 whole entry): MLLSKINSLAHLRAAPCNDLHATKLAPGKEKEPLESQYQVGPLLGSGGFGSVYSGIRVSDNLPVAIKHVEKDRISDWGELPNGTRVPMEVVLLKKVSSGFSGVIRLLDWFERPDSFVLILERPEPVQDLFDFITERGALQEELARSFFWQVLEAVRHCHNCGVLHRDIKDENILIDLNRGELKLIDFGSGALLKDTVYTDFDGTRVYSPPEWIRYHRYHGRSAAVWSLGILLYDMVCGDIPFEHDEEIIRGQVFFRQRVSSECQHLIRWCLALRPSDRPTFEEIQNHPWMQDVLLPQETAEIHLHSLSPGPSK

[14] = target: Proto-oncogene tyrosine-protein kinase Src (Homo sapiens, UniProt P12931); assay: Inhibition of Src (unknown origin)
LuCaP-77 CR cell [15] = settings: Homo sapiens, dose 100.0 mg/kg, time 7.0 day
[16] = target: Tyrosine-protein kinase JAK2 (Homo sapiens, UniProt O60674); assay: Inhibition of JAK2 (unknown origin)
Sequence of Tyrosine-protein kinase JAK2 (O60674 whole entry): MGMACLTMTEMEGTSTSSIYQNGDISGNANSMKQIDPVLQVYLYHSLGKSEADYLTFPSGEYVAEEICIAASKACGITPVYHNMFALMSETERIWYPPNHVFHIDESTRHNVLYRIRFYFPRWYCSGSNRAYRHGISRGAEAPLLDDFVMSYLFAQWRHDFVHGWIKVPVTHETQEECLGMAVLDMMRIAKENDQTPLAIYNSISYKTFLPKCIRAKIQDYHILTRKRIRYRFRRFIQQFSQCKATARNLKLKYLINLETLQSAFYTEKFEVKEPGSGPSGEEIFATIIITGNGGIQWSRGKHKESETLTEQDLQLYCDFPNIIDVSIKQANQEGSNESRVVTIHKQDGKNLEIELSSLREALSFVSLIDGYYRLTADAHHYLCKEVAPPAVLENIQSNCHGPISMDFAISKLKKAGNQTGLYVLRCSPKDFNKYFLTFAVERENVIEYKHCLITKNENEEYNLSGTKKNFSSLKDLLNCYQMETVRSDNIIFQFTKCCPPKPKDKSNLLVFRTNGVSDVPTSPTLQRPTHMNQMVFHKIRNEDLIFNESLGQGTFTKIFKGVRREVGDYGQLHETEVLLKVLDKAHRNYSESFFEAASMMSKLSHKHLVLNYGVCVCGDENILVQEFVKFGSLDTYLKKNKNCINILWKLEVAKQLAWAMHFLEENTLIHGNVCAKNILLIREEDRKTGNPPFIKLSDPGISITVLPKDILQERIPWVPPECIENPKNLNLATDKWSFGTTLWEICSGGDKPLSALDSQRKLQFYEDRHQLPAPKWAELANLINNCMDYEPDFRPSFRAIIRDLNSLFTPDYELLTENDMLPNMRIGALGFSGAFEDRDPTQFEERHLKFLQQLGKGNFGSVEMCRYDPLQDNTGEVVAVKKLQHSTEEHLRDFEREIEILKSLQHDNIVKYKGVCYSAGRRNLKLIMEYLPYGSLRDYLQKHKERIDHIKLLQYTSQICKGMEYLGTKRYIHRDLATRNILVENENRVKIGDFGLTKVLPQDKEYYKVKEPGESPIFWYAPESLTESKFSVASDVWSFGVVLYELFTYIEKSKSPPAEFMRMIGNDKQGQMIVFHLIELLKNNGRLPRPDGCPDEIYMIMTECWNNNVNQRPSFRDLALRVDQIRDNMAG

Toledo = assay: Antiproliferative activity against human Toledo cells assessed as inhibition of cell viability incubated for 3 to 5 days by Celltiter-Glo luminescent assay; format: functional, cell-based
NCI-H69 = assay: Antiproliferative activity against human NCI-H69 cells assessed as inhibition of cell viability incubated for 3 to 5 days by Celltiter-Glo luminescent assay; format: functional, cell-based
LuCaP-77 CR cell [17] = settings: Homo sapiens, dose 100.0 mg/kg, time 7.0 day; remark: listed apart in the source
cells = settings: Homo sapiens, SC-1
SET-2 = assay: Antiproliferative activity against human SET2 cells assessed as inhibition of cell viability incubated for 3 to 5 days by Celltiter-Glo luminescent assay; format: functional, cell-based
[18] = Anti-tumor activity against human LuCaP-77 CR cell xenografted in SCID mouse assessed as tumor growth inhibition administered for 21 days relative to control; format: functional; settings: time 21 day
[19] = target: Mitogen-activated protein kinase kinase kinase kinase 2 (Homo sapiens, UniProt Q12851); assay: Inhibition of MAP4K2 (unknown origin)
Sequence of Mitogen-activated protein kinase kinase kinase kinase 2 (Q12851 whole entry): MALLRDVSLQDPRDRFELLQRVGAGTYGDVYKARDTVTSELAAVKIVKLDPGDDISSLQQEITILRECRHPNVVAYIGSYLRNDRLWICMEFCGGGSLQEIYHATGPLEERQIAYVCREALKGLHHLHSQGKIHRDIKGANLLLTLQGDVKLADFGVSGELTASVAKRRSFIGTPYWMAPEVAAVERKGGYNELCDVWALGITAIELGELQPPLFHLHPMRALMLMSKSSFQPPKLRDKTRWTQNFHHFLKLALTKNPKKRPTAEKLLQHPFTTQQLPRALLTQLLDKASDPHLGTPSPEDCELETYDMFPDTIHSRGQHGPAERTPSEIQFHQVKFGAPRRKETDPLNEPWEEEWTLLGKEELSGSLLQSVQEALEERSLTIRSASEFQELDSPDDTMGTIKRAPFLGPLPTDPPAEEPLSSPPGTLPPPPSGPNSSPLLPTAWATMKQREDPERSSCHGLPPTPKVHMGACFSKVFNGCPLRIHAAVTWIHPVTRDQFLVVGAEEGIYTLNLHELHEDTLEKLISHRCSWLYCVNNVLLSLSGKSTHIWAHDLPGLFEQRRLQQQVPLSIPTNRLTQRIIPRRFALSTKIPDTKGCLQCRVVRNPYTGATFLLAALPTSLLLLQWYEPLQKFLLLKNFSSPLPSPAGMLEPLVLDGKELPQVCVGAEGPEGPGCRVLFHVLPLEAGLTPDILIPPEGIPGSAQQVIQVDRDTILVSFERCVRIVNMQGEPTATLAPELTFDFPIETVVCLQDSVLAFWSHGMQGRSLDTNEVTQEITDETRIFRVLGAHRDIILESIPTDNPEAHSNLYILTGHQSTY

SU-DHL10 = assay: Antiproliferative activity against human Su-DHL-10 cells assessed as inhibition of cell viability incubated for 3 to 5 days by Celltiter-Glo luminescent assay; format: functional, cell-based
HCC1937 = assay: Antiproliferative activity against human HCC1937 cells assessed as inhibition of cell viability incubated for 3 to 5 days by Celltiter-Glo luminescent assay; format: functional, cell-based
RL = assay: Antiproliferative activity against human RL cells assessed as inhibition of cell viability incubated for 3 to 5 days by Celltiter-Glo luminescent assay; format: functional, cell-based
JVM-2 = assay: Antiproliferative activity against human JVM-2 cells assessed as inhibition of cell viability incubated for 3 to 5 days by Celltiter-Glo luminescent assay; format: functional, cell-based
HCC38 = assay: Antiproliferative activity against human HCC38 cells assessed as inhibition of cell viability incubated for 3 to 5 days by Celltiter-Glo luminescent assay; format: functional, cell-based
in vivo = settings: CB17 SCID, mouse, brain/plasma, po, 500 mg/kg
[20] = target: Serine/threonine-protein kinase 4 (Homo sapiens, UniProt Q13043); assay: Inhibition of MST1 (unknown origin)
Sequence of Serine/threonine-protein kinase 4 (Q13043 whole entry): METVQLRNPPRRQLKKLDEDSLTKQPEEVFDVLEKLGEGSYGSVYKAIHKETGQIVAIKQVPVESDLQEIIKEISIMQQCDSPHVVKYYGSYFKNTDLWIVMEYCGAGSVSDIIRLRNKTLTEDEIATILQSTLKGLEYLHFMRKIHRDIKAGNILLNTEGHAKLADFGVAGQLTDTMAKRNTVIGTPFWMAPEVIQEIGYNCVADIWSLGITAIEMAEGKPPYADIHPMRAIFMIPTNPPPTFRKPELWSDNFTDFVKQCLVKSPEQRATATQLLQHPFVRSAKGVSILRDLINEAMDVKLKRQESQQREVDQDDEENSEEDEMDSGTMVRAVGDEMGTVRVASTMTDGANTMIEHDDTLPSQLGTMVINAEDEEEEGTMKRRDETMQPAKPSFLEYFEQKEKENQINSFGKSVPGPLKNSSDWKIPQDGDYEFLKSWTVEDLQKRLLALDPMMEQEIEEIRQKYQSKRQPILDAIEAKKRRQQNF

Hs 294T = assay: Antiproliferative activity against human Hs294T cells assessed as inhibition of cell viability incubated for 3 to 5 days by Celltiter-Glo luminescent assay; format: functional, cell-based

Structure (SMILES): CNC(=O)Nc1ccc2c(c1)CC[C@@]21OC(=O)N(CC(=O)N(Cc2ccc(F)cc2)[C@@H](C)C(F)(F)F)C1=O [A-485]
- EC50 (SU-DHL-8): 0.54 µM
- IC50 [1]: > 10 µM
- IC50 [2]: > 10 µM
- EC50 (MDA-MB-453): 1.87 µM
- Tmax [3]: 6 h
- EC50 (NCI-H209): 0.4 µM
- EC50 (MDA-MB-436): > 10 µM
- IC50 [4]: > 10 µM
- IC50 [5]: > 10 µM
- EC50 (GA-10): 1.06 µM
- IC50 [6]: > 10 µM
- EC50 (NU-DHL-1): 0.53 µM
- EC50 (WSU-NHL): 1.06 µM
- EC50 (Malme-3M): 2.69 µM
- Cmax [7]: 75.5 µg/mL
- INH [8]: 2.39 µM
- IC50 [9]: > 10 µM
- EC50 (SU-DHL-2): 0.95 µM
- IC50 [10]: > 10 µM
- EC50 (NCI-H510A): > 10 µM
- IC50 [11]: > 10 µM
- Cmax [12]: 242 µg/mL
- IC50 [13]: > 10 µM
- IC50 [14]: > 10 µM
- inhibition (LuCaP-77 CR cell [15]): Active
- IC50 [16]: > 10 µM
- EC50 (Toledo): 0.49 µM
- EC50 (NCI-H69): > 10 µM
- inhibition (LuCaP-77 CR cell [17]): inactive
- EC50 (cells): 1.69 µM
- EC50 (SET-2): 2.01 µM
- TGI [18]: 54%
- IC50 [19]: > 10 µM
- EC50 (SU-DHL10): 0.92 µM
- EC50 (HCC1937): > 10 µM
- EC50 (RL): 1.05 µM
- EC50 (JVM-2): > 10 µM
- EC50 (HCC38): > 10 µM
- Kp at 24 h (in vivo): 0.03
- IC50 [20]: > 10 µM
- EC50 (Hs 294T): 9 µM
